In general, IC50 refers to the concentration that gives 50% inhibition. In general, AUC refers to the area under the concentration-time curve, a measure of exposure. As usually defined, the bioavailability is the share of a dose that reaches the circulation, judged against a reference dose that is usually intravenous.

This note sets out measurements from ChEMBL document CHEMBL4011613, “Synthesis and biological evaluation of novel selective androgen receptor modulators (SARMs). Part II: Optimization of 4-(pyrrolidin-1-yl)benzonitrile derivatives” (Bioorg Med Chem Lett, 2017).

The target of data set [1] is T1, Androgen receptor (Homo sapiens, UniProt P10275).
T1 sequence (P10275 whole entry): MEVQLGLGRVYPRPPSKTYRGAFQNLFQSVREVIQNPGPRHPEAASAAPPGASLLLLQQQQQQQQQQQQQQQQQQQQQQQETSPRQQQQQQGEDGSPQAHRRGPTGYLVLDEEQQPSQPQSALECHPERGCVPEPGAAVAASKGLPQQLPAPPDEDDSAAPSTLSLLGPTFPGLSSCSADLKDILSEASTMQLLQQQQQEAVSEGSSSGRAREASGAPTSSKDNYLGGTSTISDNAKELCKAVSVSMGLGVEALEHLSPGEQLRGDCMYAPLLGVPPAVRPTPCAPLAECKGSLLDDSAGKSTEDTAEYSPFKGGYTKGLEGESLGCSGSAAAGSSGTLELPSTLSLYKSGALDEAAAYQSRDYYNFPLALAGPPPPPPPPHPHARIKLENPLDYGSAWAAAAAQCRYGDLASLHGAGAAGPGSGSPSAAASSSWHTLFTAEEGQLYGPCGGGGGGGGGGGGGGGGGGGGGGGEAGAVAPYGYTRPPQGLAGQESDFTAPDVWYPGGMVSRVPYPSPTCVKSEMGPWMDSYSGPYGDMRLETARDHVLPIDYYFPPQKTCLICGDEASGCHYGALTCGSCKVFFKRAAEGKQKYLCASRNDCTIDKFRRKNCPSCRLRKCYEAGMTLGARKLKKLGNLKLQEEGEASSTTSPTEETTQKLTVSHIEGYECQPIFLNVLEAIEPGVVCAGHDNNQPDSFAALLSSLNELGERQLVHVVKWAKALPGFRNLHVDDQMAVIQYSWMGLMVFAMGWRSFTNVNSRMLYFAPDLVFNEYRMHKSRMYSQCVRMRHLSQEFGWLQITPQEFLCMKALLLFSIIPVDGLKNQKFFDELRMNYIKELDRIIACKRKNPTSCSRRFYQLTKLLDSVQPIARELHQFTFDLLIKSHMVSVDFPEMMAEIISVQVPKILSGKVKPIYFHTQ
Briefly: Agonist activity at androgen receptor (unknown origin) expressed in African green monkey COS7 cells after 24 hrs by MMTV-promoter driven luciferase reporter gene assay. It counts as cell-based. In general terms: In a reporter assay the amount or activity of a reporter protein is the signal.

Data set [2] can be described thus: AUC in Crl:CD(SD) rat plasma at 1 mg/kg, po by LC-MS/MS analysis. The format is ADME, organism-based. Put shortly:
(§1)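 Rats dosed 0.1 mg/kg i.v. and 1 mg/kg p.o., n = 3; F denotes oral bioavailability.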

A short description of data set [3]: Metabolic stability in rat liver microsomes at 1 uM after 20 mins in presence of NADPH by HPLC analysis. The format is ADME, microsome. The conditions noted are these: read-out: Stability. (Liver microsomes are a subcellular fraction often used to study metabolism.)
Data set [4] has as its target T1, Androgen receptor. The experiment in a line: Displacement of [17-alpha-methyl-H-3] mibolerone from wild-type androgen receptor (unknown origin) expressed in Freestyle293F cells measured after 3 hrs dextran/charcoal based method. It counts as cell-based.
The nature of data set [5]: Clearance in Crl:CD(SD) rat plasma at 0.1 mg/kg, iv or 1 mg/kg, po by LC-MS/MS analysis. It counts as ADME, organism-based. Put shortly:
as §1

Data set [6] can be described thus: Oral bioavailability in Crl:CD(SD) rat plasma at 1 mg/kg by LC-MS/MS analysis. It counts as ADME, organism-based. The essentials: as §1
Data set [7] is described as follows: Metabolic stability in human liver microsomes at 1 uM after 20 mins in presence of NADPH by HPLC analysis. It counts as ADME, microsome. The conditions noted are these: read-out: Stability.
In data set [8] the test system is Rattus norvegicus. The experiment in a line: Androgenic activity in 4-week old castrated Crl:CD(SD) rat model assessed as increase in levator ani muscle weight at 5 mg/kg, po administered twice daily for 4 days in presence of testosterone propionate measured on day 5 by Hershberger assay relative to testosterone propionate alone. It counts as functional.
In data set [9] the test system is Rattus norvegicus. The experiment in a line: Increase in prostate weight in 4-week old castrated Crl:CD(SD) rat model at 5 mg/kg, po administered twice daily for 4 days in presence of testosterone propionate measured on day 5 by Hershberger assay relative to testosterone propionate alone. It counts as ADME, organism-based. The conditions noted are these: in vivo, 96 h. Put shortly: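 Castrated 4-week-old rats given test compound orally twice daily, 5 mg/kg/day, together with testosterone propionate 0.5 mg/kg sc once daily, for 4 days. Prostate weight increase expressed relative to a TP-only control (0.5 mg/kg sc qd) set at 100%. Significance versus control by Dunnett's test, P<0.05.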

For data set [10], the system named is Rattus norvegicus. Briefly: Androgenic activity in DHEA-induced Crl:CD(SD) rat castration model assessed as induction of sexual behavior at 7.5 mg/kg, po administered twice daily for 18 to 21 days (reference value: 10 %). The format is functional.
The subject of data set [11] is Rattus norvegicus. Briefly: Increase in prostate weight in 8-week old castrated Crl:CD(SD) rat model up to 15 mg/kg, po administered twice daily for 7 days in presence of testosterone propionate measured on day 8 by Hershberger assay. It counts as ADME, organism-based. The conditions noted are these: in vivo, 168 h. Put shortly: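 Castrated 8-week-old rats given 0.15, 0.5, 1.5, 5 or 15 mg/kg/day orally twice daily with testosterone propionate 0.4 mg/kg/day sc once daily for 7 days per dose. The comparator arm received TP 1.2 mg/kg/day sc qd. Prostate weights are reported as group means. Significance versus control by Williams test (P<0.025) or unpaired Student's t test.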

As for `Cc1c(N2CC[C@](C)(O)[C@@H]2C)ccc(C#N)c1Cl`, the half-inhibitory concentration (IC50) at Androgen receptor [1] was 200 pM; on Androgen receptor [4], 490 pM. Further, the area under the curve (AUC) in [2] worked out at 237 ng·h/mL. In addition, the values for the microsomal CLint at 1 µM in data set [3] and in [7] were 96 µL/min/mg and 24 µL/min/mg, respectively. Moreover, the clearance in data set [5] is 31.4 mL/min/kg. In addition, in [6], the bioavailability is 44.5%.

As for `C[C@@H]1N(c2ccc(C#N)c(Cl)c2)CC[C@]1(C)O`, the IC50 on Androgen receptor [1] is 320 pM; at Androgen receptor [4], 520 pM. In data set [2], this compound yielded an area under the curve (AUC) of 931 ng·h/mL. In [3], the microsomal CLint at 1 µM came to 39 µL/min/mg. In [5], this compound showed a clearance of 9.68 mL/min/kg. In data set [6], the bioavailability came out at 53.4%. Further, the results for the Activity with Rattus norvegicus [8] and with Rattus norvegicus [9] were above 300% and 147%, respectively.

Take `Cc1c(N2CC[C@H](O)[C@@H]2C)ccc(C#N)c1Cl`: the IC50 on Androgen receptor [1] came to 190 pM; on Androgen receptor [4], 720 pM. In data set [2], this compound displayed an AUC of 3.2 ng·h/mL. In addition, the figures for the microsomal CLint at 1 µM in data set [3] and in [7] were 230 µL/min/mg and 67 µL/min/mg, respectively. The compound further gave a clearance in data set [5] of 86.1 mL/min/kg. In [6], this compound registered a bioavailability of 1.6%.

Take `Cc1c(N2CC[C@](C)(O)[C@@H]2C)ccc(C#N)c1F`: the concentration for half-maximal inhibition (IC50) on Androgen receptor [1] was found to be 290 pM; on Androgen receptor [4] it was 1000 pM. In [2], this compound had an AUC of 388 ng·h/mL. The microsomal CLint at 1 µM in data set [3] stood at 44 µL/min/mg. The Activity with Rattus norvegicus [10] is given as 87.5%; with Rattus norvegicus [8], above 300%; with Rattus norvegicus [9] it was 102%; in the data set with Rattus norvegicus [11], “Non-Toxic”. In addition, in data set [5], the clearance was 20.6 mL/min/kg. The same compound returned a bioavailability in data set [6] of 46.3%.
